TPT1 inhibitor: inhibitors of Candida albicans tRNA 2'-phosphotransferase TPT1. actives 0.81% (n = 300,000). inhibition, % at 5 µM. recombinant caTPT1, FP RNA substrate dephosphorylation;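 active = inhibition above the mean of all tested compounds plus 3 SD, set per screening campaign, cut at about 24% in these data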;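 also: plate controls were DMSO alone for no effect and ferristatin control at 100 nM for full effect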
XiGFP reactiv: activators of X-chromosome reactivation in mouse fibroblasts; XiGFP mouse fibroblasts, % GFP-positive cells imaging, 3 d; cells co-treated with 5-aza-dC sensitizer; scaled so ellipticine positive control = 100%; activation, % at 7.58 µM; actives 0.055% (n = 360,000); AID 743238;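 active = mean normalized replicate activation at least 10% and every replicate at or above 10%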;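 also: 0% = median of on-plate neutral control wells and 100% = ellipticine 6 µM median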
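System: 68-5-11 XiGFP fibroblast line; Timing: 3 days compound exposure; Compound dosing: one concentration, pinned; Benchmarks: positive control ellipticine, 6 µM final; Buffer or medium: DMEM containing 5-aza-dC.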
aDG glyco up: increases alpha dystroglycan glycosylation | Pro5-aDG cells, alpha-DG glycosylation AlphaScreen (IIH6); 0% Pro5, 100% B10-LARGE cell signal | activation, % at 10 µM | actives 0.22% (n = 360,000) | AID 624168;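 active = activation of at least 8% versus controls, or a plate z-score of at least 8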;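 also: Pro5 are CHO cells carrying HIG-tagged alpha-DG that lacks glycosylation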
HNF4A DNA FP: change in binding of human HNF4 alpha to DNA | P41235 | HNF4a-FITC DNA binding, fluorescence polarization, 1 h | AID 1224865 | actives 0.3% (n = 360,000) | activity change, % at 10 µM; in the data active = activity change above about 30%, passing the limit was not always enough
Rpn11 inh: Rpn11 (human) deubiquitinase inhibition; O00487; human 26S proteasome, Ub4-pepOG fluorescence polarization; 20S core pre-blocked with epoxomicin; inhibition, % at 20 µM; actives 0.59% (n = 360,000); AID 588493;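 active = inhibition at 20 µM, scaled to each plate's controls, above about 33%, limit read from the data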
Target sequence (O00487 whole entry, looked up): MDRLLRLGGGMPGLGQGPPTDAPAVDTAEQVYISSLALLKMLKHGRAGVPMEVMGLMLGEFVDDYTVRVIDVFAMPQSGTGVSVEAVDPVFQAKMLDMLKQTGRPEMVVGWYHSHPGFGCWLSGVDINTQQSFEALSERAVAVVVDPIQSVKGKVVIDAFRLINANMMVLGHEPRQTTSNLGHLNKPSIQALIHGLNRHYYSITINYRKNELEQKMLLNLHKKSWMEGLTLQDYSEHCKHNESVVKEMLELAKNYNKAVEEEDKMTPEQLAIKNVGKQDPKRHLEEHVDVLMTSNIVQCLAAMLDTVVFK
CSN inh: inhibitors of human CSN-mediated cullin deneddylation; Purified CSN, SCF-Nedd8-OG deneddylation, fluorescence polarization; inhibition, % at 12.5 µM; actives 0.38% (n = 360,000); AID 651999;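 active = pattern-corrected inhibition above about 35%, with an unprinted fluorescence ratio check between 0.5 and 1.5, limit read from the data, passing the limit was not always enough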;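 also: 0% = enzyme with substrate and 100% = substrate without enzyme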
Target sequence (Q92905 whole entry, looked up, one chain of several): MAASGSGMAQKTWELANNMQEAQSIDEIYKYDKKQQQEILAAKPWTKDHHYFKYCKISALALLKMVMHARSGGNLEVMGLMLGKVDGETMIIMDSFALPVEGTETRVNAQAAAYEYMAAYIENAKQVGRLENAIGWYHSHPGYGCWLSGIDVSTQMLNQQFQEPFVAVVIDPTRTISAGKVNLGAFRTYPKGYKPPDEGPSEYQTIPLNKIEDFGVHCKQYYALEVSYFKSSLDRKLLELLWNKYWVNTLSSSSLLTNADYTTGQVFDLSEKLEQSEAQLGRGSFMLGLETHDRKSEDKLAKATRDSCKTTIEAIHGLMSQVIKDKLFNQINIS
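Test system: Human Csn5 produced in HEK293T cells | Compound: 12.5 µM single point | Times: 90 min, room temperature | Signal: Fluorescence polarization readout | Read-out basis: % inhibition of substrate cleavage by Csn5 | Controls: no-enzyme wells high, enzyme-with-substrate wells low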
* = called active by the depositor; . = not tested or not shown. Sampled rows, rich in hits. Any-hit rate of the full collection: about 1.3%.

SMILES | TPT1 inhibitor | XiGFP reactiv | aDG glyco up | HNF4A DNA FP | Rpn11 inh | CSN inh
C[C@H](O)C#Cc1cnc2c(c1)C(=O)N([C@@H](C)CO)C[C@@H](C)[C@@H](CN(C)C(=O)c1ccc(F)cc1)O2 | . | -0.1 | . | . | . | .
NC1(C#Cc2ccc3oc(=O)c(-n4cc(-c5ccsc5)nn4)cc3c2)CCCCC1 | . | 0.0 | 0.0 | 1.9 | 44.4* | 10.7
CN(C)CC(=O)N[C@@H]1C=C[C@@H](CC(=O)O)O[C@@H]1CO | . | 0.3 | . | . | . | .
CCOc1cc(C2C(C#N)=C(N)SC(N)=C2C#N)ccc1OCCN1CCOCC1 | 45.8* | . | -0.2 | 3.9 | 18.7 | 5.8
COc1ccc(/C=C2\SC(=O)N(CCNC(=O)C3CCN(S(=O)(=O)c4cccs4)CC3)C2=O)cc1 | -3.0 | . | 0.4 | 31.0* | -16.0 | -4.5
CC(=O)N1CCc2c(sc(NC(=O)C3CC3)c2-c2nc3ccccc3s2)C1 | 18.6 | 3.0 | 0.0 | 34.7* | . | 44.3*
CO[C@@H]1CN(C)C(=O)c2ccc(NC(=O)NC(C)C)cc2OC[C@@H](C)N(C(=O)C2CCC2)C[C@H]1C | . | 0.4 | . | . | . | .
CCc1ccc(NC(=S)Nc2cccc3cnccc23)cc1 | 1.4 | -0.1 | 3.9 | -1.4 | 7.0 | 38.2*
O=C(c1ccco1)N1CCN(C(=O)C2CCN(S(=O)(=O)Cc3ccccc3)CC2)CC1 | -2.1 | . | 0.0 | 3.3 | -5.9 | 61.6*
COc1cccc(C(=O)N2C[C@H]3[C@@H](c4ccccc42)[C@@H](CO)N3Cc2ccccc2Cl)c1 | . | 0.1 | . | . | . | .
O=C(CC(=O)c1ccccc1)Nc1ccc(Cl)cc1 | -3.4 | 0.0 | 0.1 | 41.8* | -7.2 | 0.4
COc1ccc(NC(=O)Nc2ccc3c(c2)C(=O)N([C@H](C)CO)C[C@@H](C)[C@@H](CN(C)S(=O)(=O)c2cn(C)cn2)O3)cc1 | . | -0.2 | . | . | . | .
C[C@H]1CN([C@@H](C)CO)C(=O)c2cc(C#CC3CC3)cnc2O[C@H]1CN(C)S(=O)(=O)c1cccc(F)c1 | . | 0.1 | . | . | . | .
CCc1ccc(N2CSC3=C(C#N)C(c4cccs4)CC(=O)N3C2)cc1 (stereo unspecified) | 1.5 | . | -0.5 | -13.4 | 9.1 | 35.6*
CC(C)[C@H](NS(=O)(=O)c1ccccc1)C(=O)OCC(=O)NC(=O)c1cccn1C | 6.8 | . | -0.3 | 0.5 | 5.5 | -2.0
O=C(CCNC(=O)C1CCN(S(=O)(=O)c2ccccc2)CC1)NCc1cccc(C(F)(F)F)c1 | -3.0 | 0.0 | -0.1 | 38.4* | -2.8 | 2.4
CC1=C(C)C(=O)C(N2CCOCC2)=CC1=O | . | 0.1 | 5.3* | 0.1 | 3.0 | 1.6
COc1ccccc1C(=O)NNC(=O)CCCN1C(=O)/C(=C/c2cccs2)SC1=S | -1.4 | -0.1 | 0.7 | 39.8* | . | 32.9
CC(C)Nc1nc(SC(C)C(=O)Nc2ccccc2)nc(N(C)C)n1 (stereo unspecified) | 1.2 | -0.1 | 0.8 | 2.5 | -0.9 | -1.8
COc1cc(C2c3c([nH]c(=O)[nH]c3=O)Nc3ccc4ccccc4c32)cc(OC)c1OC (stereo unspecified) | 1.8 | 0.0 | 0.0 | -4.9 | -0.8 | 66.2*
CCOc1ccc(OCC(=O)N(C)c2c(N)n(Cc3ccccc3)c(=O)[nH]c2=O)cc1 | -1.6 | 0.0 | 0.0 | 2.4 | -8.6 | 5.4
COc1ccc(Nc2nc(-c3ccc(OC)cc3)cs2)cc1 | 3.2 | 0.0 | -0.6 | 3.0 | -1.8 | 13.2
Cc1ccccc1-c1ccccc1[C@@H]1[C@H](C#N)N(C(=O)c2ccccc2)[C@H]1CO | . | 0.3 | . | . | . | .
Cc1ccc(C)c(S(=O)(=O)Nc2cc(SCC(=O)O)c(O)c3ccccc23)c1 | 0.0 | . | 8.5* | -2.8 | 19.0 | 6.5
COC(=O)[C@H]1[C@H](CO)[C@H]2Cn3c(ccc(C4=CCCCC4)c3=O)[C@H]2N1CCC(F)(F)F | . | 0.0 | . | . | . | .
SMILES | TPT1 inhibitor | XiGFP reactiv | aDG glyco up | HNF4A DNA FP | Rpn11 inh | CSN inh
COc1cccc(NC(=O)CCC(=O)Nc2cccc(OC)c2)c1 | -4.2 | 0.0 | -0.2 | 4.8 | -6.0 | -0.4
CN(Cc1ccccc1)c1cc2c(c3c1ccn3C)C1CCC2O1 (stereo unspecified) | . | . | -0.2 | 2.6 | 11.2 | 2.7
Cc1csc(SCC(=O)Nc2cccc(S(=O)(=O)N3CCCC3)c2)n1 | 2.1 | . | -0.3 | -2.8 | -5.0 | 106.5*
O=S(=O)(Nc1cc(Sc2cccc3cccnc23)c(O)c2ccccc12)c1ccccc1 | . | 52.8* | . | . | . | .
CCOC(=O)C1CCCN(S(=O)(=O)c2ccc(S(=O)(=O)N(CC)CC)cc2)C1 (stereo unspecified) | -2.4 | 0.4 | 7.4* | 1.3 | -2.1 | 6.0
CC(Sc1ncc(C#N)c(N)n1)C(=O)Nc1ccccc1 (stereo unspecified) | 2.4 | . | 0.1 | -0.5 | 8.0 | 54.2*
O=C(C[C@H]1CC[C@H](NC(=O)c2ccncc2)[C@@H](CO)O1)Nc1ccc(-c2ccccc2)cc1 | . | 0.0 | . | . | . | .
CCOCCCNC(=O)C(c1ccc(C)cc1)N(Cc1cccs1)C(=O)c1ccccn1 (stereo unspecified) | -0.9 | 26.2* | -0.2 | 0.8 | 2.1 | 0.6
Cc1nc2sccn2c1-c1csc(NCc2ccccc2)n1 | 1.9 | . | 5.9* | 0.6 | 9.3 | -1.1
C[C@@H]1CN([C@@H](C)CO)S(=O)(=O)c2ccc(C#Cc3cccnc3)cc2O[C@H]1CN(C)C(=O)CN(C)C | . | 0.3 | . | . | . | .
Cc1cc(C(=O)CCC(=O)N(C)CC(=O)Nc2ccccc2Br)c(C)s1 | -3.0 | 0.3 | 0.1 | 6.1 | 4.2 | 54.1*
Fc1ccc2nc(N3CCCC3)sc2c1 | -1.5 | 0.2 | 0.1 | 33.9* | 0.1 | -6.2
Cn1c(=O)n(C)c2cc(/C=C(/C#N)C(=O)NCc3ccco3)ccc21 | 0.6 | 0.0 | 0.2 | -3.4 | -6.3 | -3.4

Screening data from PubChem BioAssay.
